Measured values from ChEMBL document CHEMBL1123743, “Antisecretory activity of human, dog, and rat metabolites of fenoctimine” (J Med Chem, 1987).
≈ marks a conversion by molar mass, not a printed value. Calls of active or inactive are those of the source. The rule behind the calls is not given here.

Columns and labels:
Rattus norvegicus [1] = experiment: Antisecretory activity was evaluated in acute gastric fistula of rat after peroral administration; format: functional; conditions: Stomach, po
Method in brief: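 Female Sprague-Dawley rats (120–160 g), food-deprived ≥18 h, given drug or vehicle (0.5% methocel) orally 1 h before surgery. Under ether anesthesia a flanged polyethylene cannula was placed in the fundic stomach. The first 30-min collection was discarded, then two 1-h samples were taken. Volume was measured and acidity titrated to pH 7 with 0.01 N NaOH. ED50 = dose giving 50% inhibition of total acid output vs controls, by least-squares regression.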

Rattus norvegicus [2] = experiment: Antisecretory activity was evaluated in acute gastric fistula of rat after intraperitoneal administration; format: functional; conditions: Stomach, ip
Cavia porcellus = species: Cavia porcellus; experiment: Anticholinergic activity was determined in vitro by measuring their effect on the acetylcholine chloride induced contraction of guinea pig ileum; format: functional
Method in brief: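 Ileum was isolated from female guinea pigs (200–500 g) killed with CO2. Acetylcholine chloride was added in rising concentrations up to maximal response. Test compound was given 2 min before the agonist, with antagonism assessed against the maximal acetylcholine dose. Full concentration–response curves were run.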

Rattus norvegicus [3] = experiment: Antisecretory activity was evaluated in acute gastric fistula of rat after intravenous administration; format: functional; conditions: Stomach
Rattus norvegicus [4] = experiment: Antisecretory activity was evaluated in acute gastric fistula of rat after administration of 40 mg/kg; I=inactive; format: functional, organism-based; parameters: dose 40 mg/kg; conditions: Stomach

Question: `CN/C(=N\CCSCc1nc[nH]c1C)NC#N` [CIMETIDINE] was tested. Which ED50 (Rattus norvegicus [1]) did it give?
Answer: Its ED50 is 7.6 mg/kg.

Question: `CC(=O)CCCCCC/N=C/N1CCC(C(c2ccccc2)c2ccccc2)CC1` was tested. Which ED50 (Rattus norvegicus [1]) did it give?
Answer: The ED50 was 10.5 mg/kg.

Question: And the ED50 (Rattus norvegicus [2])?
Answer: The ED50 was 1.5 mg/kg.

Question: What about the IC50 (Cavia porcellus) of the same compound?
Answer: The IC50 was 2.2 µg/mL (≈ 5.44 µM).

Question: Which results are given for `COC(=O)CCCCCCC/N=C/N1CCC(C(c2ccccc2)c2ccccc2)CC1.O=C(O)/C=C/C(=O)O`?
Answer: ED50 (Rattus norvegicus [3]): 4.7 mg/kg; ED50 (Rattus norvegicus [1]): 10.1 mg/kg; IC50 (Cavia porcellus): 0.3 µg/mL

Question: Which IC50 (Cavia porcellus) does the source give for `Cl.O.O=C([O-])CCCCCCC/N=C/N1CCC(C(c2ccccc2)c2ccccc2)CC1.O=C([O-])CCCCCCC/N=C/N1CCC(C(c2ccccc2)c2ccccc2)CC1.[Zn+2]` here?
Answer: Its IC50 is 1.2 µg/mL.

Question: `CN1[C@@H]2CC[C@H]1C[C@@H](OC(=O)C(CO)c1ccccc1)C2` (stereo partly drawn) [ATROPINE] was tested. Which ED50 (Rattus norvegicus [1]) did it give?
Answer: The ED50 was 1.1 mg/kg.

Question: And the IC50 (Cavia porcellus)?
Answer: The IC50 was 0.0038 µg/mL (≈ 0.0131 µM).

Question: For `CCCCCCCC/N=C/N1CCC(C(c2ccccc2)c2ccc(O)cc2)CC1.O=S(=O)(O)c1ccc2ccccc2c1` (stereo not drawn), which ED50 (Rattus norvegicus [1]) is on record?
Answer: Its ED50 is greater than 40 mg/kg.

Question: What about the ED50 (Rattus norvegicus [2]) of the same compound?
Answer: Its ED50 is 3.1 mg/kg.

Question: What about the IC50 (Cavia porcellus) of the same compound?
Answer: The IC50 was 0.96 µg/mL.

Question: Which ED50 (Rattus norvegicus [1]) does the source give for `CCCCCCCC/N=C\N1CCC(C(c2ccccc2)c2ccc(OC)cc2)CC1.O=C(O)/C=C/C(=O)O` (stereo not drawn) here?
Answer: The ED50 was 15.7 mg/kg.

Question: What about the ED50 (Rattus norvegicus [2]) of the same compound?
Answer: Its ED50 is 0.63 mg/kg.

Question: What about the IC50 (Cavia porcellus) of the same compound?
Answer: The IC50 was 1.9 µg/mL.

Question: Which ED50 (Rattus norvegicus [1]) does the source give for `CC1(CCCCCC/N=C\N2CCC(C(c3ccccc3)c3ccccc3)CC2)OCCO1.O=C(O)/C=C/C(=O)O` here?
Answer: Its ED50 is 4.8 mg/kg.

Question: What about the ED50 (Rattus norvegicus [2]) of the same compound?
Answer: Its ED50 is 0.98 mg/kg.

Question: And the IC50 (Cavia porcellus)?
Answer: Its IC50 is 1.96 µg/mL.

Question: With `CC(O)CCCCCC/N=C/N1CCC(C(c2ccccc2)c2ccccc2)CC1` (stereo not drawn) as the compound, how does the ED50 (Rattus norvegicus [1]) read?
Answer: Its ED50 is 8.9 mg/kg.

Question: What about the IC50 (Cavia porcellus) of the same compound?
Answer: Its IC50 is 1.7 µg/mL (≈ 4.18 µM).

Question: Which ED50 (Rattus norvegicus [3]) does the source give for `OCCCCCC/N=C/N1CCC(C(c2ccccc2)c2ccccc2)CC1` here?
Answer: Its ED50 is 4.5 mg/kg.

Question: What about the ED50 (Rattus norvegicus [1]) of the same compound?
Answer: Its ED50 is 11.2 mg/kg.

Question: What about the ED50 (Rattus norvegicus [2]) of the same compound?
Answer: Its ED50 is 2 mg/kg.

Question: And the IC50 (Cavia porcellus)?
Answer: The IC50 was 0.26 µg/mL (≈ 0.687 µM).

Question: What does the source list for `OCCCCCCCC/N=C/N1CCC(C(c2ccccc2)c2ccccc2)CC1`?
Answer: ED50 (Rattus norvegicus [3]): 9.7 mg/kg; ED50 (Rattus norvegicus [1]): 8.5 mg/kg; ED50 (Rattus norvegicus [2]): 0.44 mg/kg; IC50 (Cavia porcellus): 0.29 µg/mL (≈ 0.713 µM)

Question: How did the ED50 (Rattus norvegicus [1]) turn out when `C/C(CCCCCC/N=C\N1CCC(C(c2ccccc2)c2ccccc2)CC1)=N\O.O=S(=O)(O)c1ccc2ccccc2c1` was run?
Answer: The ED50 was 12.5 mg/kg.

Question: What about the ED50 (Rattus norvegicus [2]) of the same compound?
Answer: The ED50 was 8.8 mg/kg.

Question: What about the IC50 (Cavia porcellus) of the same compound?
Answer: The IC50 was 4.1 µg/mL.

Question: What does the source list for `O=CN1CCC(C(c2ccccc2)c2ccccc2)CC1`?
Answer: ED50 (Rattus norvegicus [4]): inactive; IC50 (Cavia porcellus): 21.9 µg/mL (≈ 78.4 µM)

Question: How did the ED50 (Rattus norvegicus [3]) turn out when `CCCCCCCC/N=C/N1CCC(C(c2ccccc2)c2ccccc2)CC1` [FENOCTIMINE] was run?
Answer: The ED50 was 1.1 mg/kg.

Question: And the ED50 (Rattus norvegicus [1])?
Answer: Its ED50 is 3.9 mg/kg.

Question: What about the ED50 (Rattus norvegicus [2]) of the same compound?
Answer: Its ED50 is 0.6 mg/kg.

Question: What about the IC50 (Cavia porcellus) of the same compound?
Answer: Its IC50 is 1.8 µg/mL (≈ 4.61 µM).
